Experimental data taken from ChEMBL document CHEMBL2380300, “Identification of new peptide amides as selective cathepsin L inhibitors: the first step towards selective irreversible inhibitors?” (Bioorg Med Chem Lett, 2013).
Square brackets hold non-standard residues; d marks the D form. Peptide text beside a SMILES is read from it. * marks the point of attachment. ξ: configuration not given here. Bip = N[C@@H](Cc1ccc(-c2ccccc2)cc1)C(=O)O; Cbz = O=C(OCc1ccccc1)*; ξPip = O=C(O)C1CCCCN1

Assays:
Homo sapiens [1] = species: Homo sapiens; assay: Selectivity ratio of Ki for recombinant cathepsin-S (unknown origin) to Ki for recombinant cathepsin-L (unknown origin)
In short: (§1)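 FK = Ki(CatK)/Ki(CatL) and FS = Ki(CatS)/Ki(CatL). Each Ki comes from recombinant enzyme kinetics over a minimum of four inhibitor concentrations, each measured in duplicate.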

Cathepsin K = biological target: T1, Cathepsin K (Homo sapiens, UniProt P43235); assay: Inhibition of recombinant cathepsin-K (unknown origin) using Z-Phe-Arg-AMC as substrate by fluorescence assay
T1 sequence (P43235 whole entry): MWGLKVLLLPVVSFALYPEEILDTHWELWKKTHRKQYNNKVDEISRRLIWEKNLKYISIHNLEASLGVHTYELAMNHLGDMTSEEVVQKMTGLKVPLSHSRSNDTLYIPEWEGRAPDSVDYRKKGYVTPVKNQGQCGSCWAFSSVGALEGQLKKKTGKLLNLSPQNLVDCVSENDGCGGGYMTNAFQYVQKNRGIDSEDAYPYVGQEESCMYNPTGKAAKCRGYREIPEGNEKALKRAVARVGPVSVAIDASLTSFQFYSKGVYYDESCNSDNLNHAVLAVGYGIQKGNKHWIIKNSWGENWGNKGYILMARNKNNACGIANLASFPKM
In short: (§2)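 Recombinant enzyme kinetics. Inhibitor stocks were quantified by amino-acid analysis. Ki was obtained from a minimum of four inhibitor concentrations, each run in duplicate.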

Homo sapiens [2] = species: Homo sapiens; assay: Selectivity ratio of Ki for recombinant cathepsin-B (unknown origin) to Ki for recombinant cathepsin-L (unknown origin)
In short: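 Selectivity factor FB = Ki(CatB)/Ki(CatL). Both Ki values come from kinetic runs with the recombinant enzymes, each using at least three inhibitor concentrations in duplicate.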

Procathepsin L = Procathepsin L (Homo sapiens, UniProt P07711); assay: Inhibition of recombinant cathepsin-L (unknown origin) using Z-Phe-Arg-AMC as substrate by fluorescence assay
In short: (§3)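 Kinetic assay with recombinant enzyme. Peptide amide stock concentrations were set by amino-acid analysis. Ki was derived from at least three inhibitor concentrations, each measured in duplicate.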

Cathepsin B = Cathepsin B (Homo sapiens, UniProt P07858); assay: Inhibition of recombinant cathepsin-B (unknown origin) using Z-Arg-Arg-AMC as substrate by fluorescence assay; in short: as §3
Cathepsin S = Cathepsin S (Homo sapiens, UniProt P25774); assay: Inhibition of recombinant cathepsin-S (unknown origin) using Z-Val-Arg-AMC as substrate by fluorescence assay; in short: as §2
Homo sapiens [3] = species: Homo sapiens; assay: Selectivity ratio of Ki for recombinant cathepsin-K (unknown origin) to Ki for recombinant cathepsin-L (unknown origin); in short: as §1

Sequence of Procathepsin L (P07711 whole entry): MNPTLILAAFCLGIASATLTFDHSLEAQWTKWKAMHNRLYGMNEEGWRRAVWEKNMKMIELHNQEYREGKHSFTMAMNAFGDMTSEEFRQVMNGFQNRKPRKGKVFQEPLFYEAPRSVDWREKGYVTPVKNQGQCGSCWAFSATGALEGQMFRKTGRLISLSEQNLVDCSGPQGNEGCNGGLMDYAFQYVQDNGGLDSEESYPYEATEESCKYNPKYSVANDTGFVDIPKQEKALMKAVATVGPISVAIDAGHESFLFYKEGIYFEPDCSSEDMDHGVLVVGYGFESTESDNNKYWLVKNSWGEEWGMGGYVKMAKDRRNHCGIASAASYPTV
Sequence of Cathepsin S (P25774 whole entry): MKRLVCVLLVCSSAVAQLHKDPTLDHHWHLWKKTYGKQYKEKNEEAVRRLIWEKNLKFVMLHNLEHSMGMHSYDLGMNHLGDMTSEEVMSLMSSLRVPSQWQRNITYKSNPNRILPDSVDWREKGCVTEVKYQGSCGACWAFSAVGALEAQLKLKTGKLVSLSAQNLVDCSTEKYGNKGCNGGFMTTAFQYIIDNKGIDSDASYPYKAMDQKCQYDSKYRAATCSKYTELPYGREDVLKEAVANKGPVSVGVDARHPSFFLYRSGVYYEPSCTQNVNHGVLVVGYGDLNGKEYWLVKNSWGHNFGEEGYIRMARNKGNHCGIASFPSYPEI

Compound	Ratio Ki (Homo sapiens [1])	Ki (Cathepsin K) [µM]	Ratio Ki (Homo sapiens [2])	Ki (Procathepsin L) [µM]	Ki (Cathepsin B) [µM]	Ki (Cathepsin S) [µM]	Ratio Ki (Homo sapiens [3])
NCCCC[C@H](NC(=O)[C@H](Cc1ccccc1)NC(=O)[C@H](Cc1c[nH]c2ccccc12)NC(=O)OCc1ccccc1)C(N)=O (Cbz-Trp-Phe-Lys-NH2)	51	639	2140	0.39	835	20	1640
CC(C)C[C@H](NC(=O)OCc1ccccc1)C(=O)N[C@@H](Cc1ccccc1)C(=O)N[C@@H](CCCCN)C(N)=O (Cbz-Leu-Phe-Lys-NH2)	27	213	2630	0.45	1180	12	473
N=C(N)NCCC[C@H](NC(=O)OCc1ccccc1)C(=O)N[C@@H](Cc1ccccc1)C(=O)N[C@@H](CCCCN)C(N)=O (Cbz-Arg-Phe-Lys-NH2)	11	147	1760	0.74	1300	8.5	198
NCCCC[C@H](NC(=O)[C@H](Cc1ccccc1)NC(=O)OCc1ccccc1)C(N)=O	13	47	810	4.2	3410	56	11
CC(C)(C)c1ccc(C(=O)N[C@@H](Cc2ccccc2)C(=O)N[C@@H](CCCCN)C(N)=O)cc1	–	–	312	1	312	–	–
CC(=O)Oc1cccc(C(=O)N[C@@H](Cc2ccccc2)C(=O)N[C@@H](CCCCN)C(N)=O)c1	–	–	425	2.4	1020	–	–
NCCCC[C@H](NC(=O)[C@H](Cc1ccc(-c2ccccc2)cc1)NC(=O)OCc1ccccc1)C(N)=O (Cbz-[Bip]-Lys-NH2)	–	–	32	2.4	77	–	–
CC(C)C[C@H](NC(=O)[C@H](Cc1ccccc1)NC(=O)OCc1ccccc1)C(N)=O (Cbz-Phe-Leu-NH2)	–	–	310	14	4340	–	–
NCCCC[C@H](NC(=O)[C@H](Cc1ccccc1)NC(=O)C1CCCCN1)C(N)=O (stereo partly drawn) (H-[ξPip]-Phe-Lys-NH2)	–	–	8.4	6.1	51	–	–
NCCCC[C@H](NC(=O)[C@H](Cc1ccccc1)NC(=O)c1ccc(Br)cc1)C(N)=O	–	–	113	2.3	261	–	–
NCCCC[C@H](NC(=O)[C@H](Cc1ccccc1)NC(=O)c1cc([N+](=O)[O-])ccc1Cl)C(N)=O	–	–	651	2.7	1760	–	–
CNCCCC[C@H](NC(=O)[C@H](Cc1ccccc1)NC(=O)OCc1ccccc1)C(N)=O	–	–	595	2.6	1550	–	–
NCCCC[C@H](NC(=O)[C@H](Cc1ccc(-c2cccc(N)c2)cc1)NC(=O)OCc1ccccc1)C(N)=O	–	–	21	1.8	38	–	–
NCCCC[C@H](NC(=O)[C@H](Cc1ccccc1)NC(=O)c1ccccn1)C(N)=O	–	–	15	5.5	80	–	–
NCCC[C@H](NC(=O)[C@H](Cc1ccccc1)NC(=O)OCc1ccccc1)C(N)=O	–	–	703	3.5	2460	–	–
NCCCC[C@H](NC(=O)[C@H](Cc1ccccc1)NC(=O)c1ccc2ccccc2c1)C(N)=O	–	–	301	1	301	–	–
NCCCC[C@H](NC(=O)[C@H](Cc1ccccc1)NC(=O)CCc1ccccc1)C(N)=O	–	–	636	3.2	2040	–	–
NCCCC[C@H](NC(=O)[C@H](Cc1ccccc1)NC(=O)c1ccc(-c2ccccc2)cc1)C(N)=O	–	–	9	9	84	–	–
CN(C)c1ccc(C(=O)N[C@@H](Cc2ccccc2)C(=O)N[C@@H](CCCCN)C(N)=O)cc1	–	–	9	2.9	26	–	–
